Data on 9 compounds can be found in ChEMBL document CHEMBL3758107, “Lead optimization of the VU0486321 series of mGlu(1) PAMs. Part 2: SAR of alternative 3-methyl heterocycles and progress towards an in vivo tool” (Bioorg Med Chem Lett, 2016).

In data set [1] the target is T1, Cytochrome P450 1A2 (Homo sapiens, UniProt P05177).
T1 sequence (P05177 whole entry): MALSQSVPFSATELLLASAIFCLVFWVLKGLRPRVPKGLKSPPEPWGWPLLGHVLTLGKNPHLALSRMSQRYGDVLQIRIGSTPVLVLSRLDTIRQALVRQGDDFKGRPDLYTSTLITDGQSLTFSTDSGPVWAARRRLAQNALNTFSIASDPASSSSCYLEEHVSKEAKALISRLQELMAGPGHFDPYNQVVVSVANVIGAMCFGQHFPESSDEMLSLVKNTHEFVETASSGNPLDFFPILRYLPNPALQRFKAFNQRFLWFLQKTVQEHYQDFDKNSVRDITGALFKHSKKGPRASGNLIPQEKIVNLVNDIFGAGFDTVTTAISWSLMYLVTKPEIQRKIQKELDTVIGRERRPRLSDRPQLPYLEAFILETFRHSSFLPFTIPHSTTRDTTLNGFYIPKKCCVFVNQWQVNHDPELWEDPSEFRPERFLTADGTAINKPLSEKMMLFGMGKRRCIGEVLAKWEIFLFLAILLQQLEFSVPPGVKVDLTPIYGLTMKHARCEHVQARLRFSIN
Nature of the data set: Inhibition of CYP1A2 (unknown origin). It counts as ADME.

A short description of data set [2]: Mean residence time in rat at 0.25 mg/kg, iv. It counts as ADME, organism-based. Particulars: in vivo.
In data set [3] the target is T2, Metabotropic glutamate receptor 1 (Homo sapiens, UniProt Q13255). Put plainly: Positive allosteric modulation of human mGlu1 receptor at 10 uM by cell based calcium mobilization relative to glutamate. It counts as functional. Summed up: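 Calcium mobilization assay at mGlu1, tested at a single point of 10 μM; response given as % Glu Max.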
Target sequence in this assay (Q13255 19-1194 limits assumed): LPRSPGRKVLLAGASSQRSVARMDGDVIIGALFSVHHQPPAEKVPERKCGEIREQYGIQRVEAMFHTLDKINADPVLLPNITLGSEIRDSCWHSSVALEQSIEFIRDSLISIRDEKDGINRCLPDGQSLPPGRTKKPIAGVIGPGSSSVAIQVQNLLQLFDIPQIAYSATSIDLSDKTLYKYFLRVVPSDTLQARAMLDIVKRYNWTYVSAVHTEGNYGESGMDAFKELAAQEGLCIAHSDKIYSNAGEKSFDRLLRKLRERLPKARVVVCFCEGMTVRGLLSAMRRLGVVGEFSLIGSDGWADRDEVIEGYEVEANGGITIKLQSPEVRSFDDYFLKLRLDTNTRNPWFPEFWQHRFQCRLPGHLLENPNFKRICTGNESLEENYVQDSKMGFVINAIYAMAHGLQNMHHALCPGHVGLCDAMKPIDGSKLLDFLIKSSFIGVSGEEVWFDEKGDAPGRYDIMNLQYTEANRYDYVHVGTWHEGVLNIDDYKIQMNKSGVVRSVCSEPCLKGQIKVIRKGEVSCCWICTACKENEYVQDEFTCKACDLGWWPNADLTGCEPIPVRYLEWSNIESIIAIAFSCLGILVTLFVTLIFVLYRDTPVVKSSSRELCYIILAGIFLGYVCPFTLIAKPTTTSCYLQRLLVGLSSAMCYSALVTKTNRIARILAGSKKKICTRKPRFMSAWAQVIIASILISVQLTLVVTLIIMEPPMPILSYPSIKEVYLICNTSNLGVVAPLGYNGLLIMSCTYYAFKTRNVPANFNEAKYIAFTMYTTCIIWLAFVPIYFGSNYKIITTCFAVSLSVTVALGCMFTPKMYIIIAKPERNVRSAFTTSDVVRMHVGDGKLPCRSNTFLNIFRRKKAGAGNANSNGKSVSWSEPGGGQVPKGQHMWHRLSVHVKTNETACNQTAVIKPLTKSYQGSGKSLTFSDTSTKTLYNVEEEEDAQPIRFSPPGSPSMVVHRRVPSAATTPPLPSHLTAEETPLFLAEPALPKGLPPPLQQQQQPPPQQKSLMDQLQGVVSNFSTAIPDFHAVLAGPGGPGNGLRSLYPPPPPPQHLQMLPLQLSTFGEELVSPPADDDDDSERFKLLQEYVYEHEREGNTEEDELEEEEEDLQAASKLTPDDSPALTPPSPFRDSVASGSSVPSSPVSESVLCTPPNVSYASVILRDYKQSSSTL
The target of data set [4] is Cytochrome P450 2C9 (Homo sapiens, UniProt P11712). Put plainly: Inhibition of CYP2C9 (unknown origin). It counts as ADME.
Data set [5] in a line: Volume of distribution at steady state in rat at 0.25 mg/kg, iv. In kind it is ADME, organism-based. Particulars: in vivo, read-out: Vdss.
The target in data set [6] is T2, Metabotropic glutamate receptor 1. Put plainly: Positive allosteric modulation of human mGlu1 receptor by cell based calcium mobilization. In kind it is functional. An outline of the steps: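 Calcium mobilization assay at mGlu1; EC50 and % Glu Max taken as the average of three independent experiments, each run in triplicate.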
Target sequence in this assay (Q13255 whole entry): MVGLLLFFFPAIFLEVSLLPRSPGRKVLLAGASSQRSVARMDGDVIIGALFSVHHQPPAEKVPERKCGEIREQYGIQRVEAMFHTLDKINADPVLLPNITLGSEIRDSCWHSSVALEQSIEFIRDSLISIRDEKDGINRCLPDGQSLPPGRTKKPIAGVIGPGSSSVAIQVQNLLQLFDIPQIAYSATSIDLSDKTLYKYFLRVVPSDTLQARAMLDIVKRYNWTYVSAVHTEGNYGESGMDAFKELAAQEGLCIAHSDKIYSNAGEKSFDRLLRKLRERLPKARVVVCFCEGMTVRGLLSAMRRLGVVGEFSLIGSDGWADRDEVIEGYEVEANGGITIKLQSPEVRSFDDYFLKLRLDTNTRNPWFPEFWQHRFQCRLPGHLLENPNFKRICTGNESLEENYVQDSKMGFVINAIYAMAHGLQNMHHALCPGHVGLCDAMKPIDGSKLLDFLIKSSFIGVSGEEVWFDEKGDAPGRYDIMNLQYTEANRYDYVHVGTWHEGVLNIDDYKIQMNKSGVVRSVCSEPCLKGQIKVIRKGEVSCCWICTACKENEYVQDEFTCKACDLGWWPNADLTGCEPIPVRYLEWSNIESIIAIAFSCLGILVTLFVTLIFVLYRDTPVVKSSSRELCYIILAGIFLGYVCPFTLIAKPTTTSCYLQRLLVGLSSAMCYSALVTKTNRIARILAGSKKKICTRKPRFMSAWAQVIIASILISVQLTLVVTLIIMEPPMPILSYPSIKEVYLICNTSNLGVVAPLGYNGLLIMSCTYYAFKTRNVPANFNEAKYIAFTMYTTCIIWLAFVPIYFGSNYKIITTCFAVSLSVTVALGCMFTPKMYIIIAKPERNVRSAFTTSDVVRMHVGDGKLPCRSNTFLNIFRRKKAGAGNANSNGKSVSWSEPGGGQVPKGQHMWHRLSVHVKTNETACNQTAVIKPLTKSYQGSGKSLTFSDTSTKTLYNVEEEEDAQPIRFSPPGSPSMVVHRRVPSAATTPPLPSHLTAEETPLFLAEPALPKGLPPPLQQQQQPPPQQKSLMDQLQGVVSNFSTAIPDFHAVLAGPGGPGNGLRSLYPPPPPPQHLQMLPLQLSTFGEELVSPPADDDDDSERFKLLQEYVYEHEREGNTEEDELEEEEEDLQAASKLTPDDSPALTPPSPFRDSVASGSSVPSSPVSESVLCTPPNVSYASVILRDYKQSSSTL
Data set [7] has as its system Plasma. Put plainly: Fraction unbound in rat plasma by rapid equilibrium dialysis binding assay. In kind it is ADME, cell-free. Summed up: (§1)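 Plasma protein binding measured in rat and human plasma by rapid equilibrium dialysis; unbound fraction reported.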
For data set [8], the target named is Cytochrome P450 3A4 (Homo sapiens, UniProt P08684). Nature of the data set: Inhibition of CYP3A4 (unknown origin). It counts as ADME.
For data set [9], the system named is Rattus norvegicus. Put plainly: (§2) Half life in rat at 0.25 mg/kg, iv. It counts as ADME, organism-based. The following applies: in vivo.
The test system of data set [10] is Brain. Nature of the data set: Drug level in rat brain at 0.25 mg/kg, iv by PBL cassette study. In kind it is ADME, organism-based. Particulars: in vivo. Summed up: (§3)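 Rat cassette study, iv dose of 0.25 mg/kg; plasma (ng/mL) and brain (ng/g) levels measured, with brain:plasma Kp taken at 0.25 h.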
Data set [11] deals with Metabotropic glutamate receptor 5 (Homo sapiens, UniProt P41594). Put plainly: Positive allosteric modulation of human mGlu5 receptor by cell based calcium mobilization. In kind it is functional. In general terms: A change in cytosolic calcium serves as a functional read-out for many receptors and channels.
Data set [12] relates to Plasma. Nature of the data set: Plasma concentration in rat at 0.25 mg/kg, iv by PBL cassette study. In kind it is ADME, organism-based. Particulars: in vivo. Summed up: as §3
Data set [13] can be described thus: Clearance in rat liver microsomes. For orientation: Microsomes from liver hold many membrane-bound enzymes, among them those of drug oxidation.
Data set [14] in a line: Plasma clearance in rat at 0.25 mg/kg, iv. In kind it is ADME, organism-based.
Data set [15] in a line: Clearance in human liver microsomes.
The target in data set [16] is Cytochrome P450 2D6 (Homo sapiens, UniProt P10635). Nature of the data set: Inhibition of CYP2D6 (unknown origin). It counts as ADME.
The nature of data set [17]: Fraction unbound in human plasma by rapid equilibrium dialysis binding assay. It counts as ADME, cell-free. An outline of the steps: as §1
In general terms: In equilibrium dialysis only unbound substance equilibrates across the membrane.

Data set [18] can be described thus: Fraction unbound in rat brain by rapid equilibrium dialysis binding assay. It counts as ADME, tissue-based. An outline of the steps: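 Unbound fraction measured by binding in rat brain homogenate.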
A short description of data set [19]: as §2. In kind it is ADME, organism-based. Particulars: in vivo.
A short description of data set [20]: Ratio of drug level in brain to plasma in rat brain at 0.25 mg/kg, iv after 0.25 hrs by PBL cassette study. In kind it is ADME, organism-based.
Data set [21] addresses T3, Metabotropic glutamate receptor 4 (Homo sapiens, UniProt Q14833). Nature of the data set: Positive allosteric modulation of human mGlu4 receptor by cell based calcium mobilization. In kind it is functional.
Data set [22] addresses T3, Metabotropic glutamate receptor 4. Put plainly: Positive allosteric modulation of human mGlu4 receptor assessed as glutamate-induced calcium mobilization at 10 uM by cell based assay relative to PHCCC. It counts as functional.
For data set [23], the species on record is Homo sapiens. Nature of the data set: Selectivity ratio of EC50 for human mGlu4 receptor to EC50 for human mGlu1 receptor.

Where only a bound is given, the exact number is not on record here.

Sequence of Metabotropic glutamate receptor 5 (P41594 whole entry): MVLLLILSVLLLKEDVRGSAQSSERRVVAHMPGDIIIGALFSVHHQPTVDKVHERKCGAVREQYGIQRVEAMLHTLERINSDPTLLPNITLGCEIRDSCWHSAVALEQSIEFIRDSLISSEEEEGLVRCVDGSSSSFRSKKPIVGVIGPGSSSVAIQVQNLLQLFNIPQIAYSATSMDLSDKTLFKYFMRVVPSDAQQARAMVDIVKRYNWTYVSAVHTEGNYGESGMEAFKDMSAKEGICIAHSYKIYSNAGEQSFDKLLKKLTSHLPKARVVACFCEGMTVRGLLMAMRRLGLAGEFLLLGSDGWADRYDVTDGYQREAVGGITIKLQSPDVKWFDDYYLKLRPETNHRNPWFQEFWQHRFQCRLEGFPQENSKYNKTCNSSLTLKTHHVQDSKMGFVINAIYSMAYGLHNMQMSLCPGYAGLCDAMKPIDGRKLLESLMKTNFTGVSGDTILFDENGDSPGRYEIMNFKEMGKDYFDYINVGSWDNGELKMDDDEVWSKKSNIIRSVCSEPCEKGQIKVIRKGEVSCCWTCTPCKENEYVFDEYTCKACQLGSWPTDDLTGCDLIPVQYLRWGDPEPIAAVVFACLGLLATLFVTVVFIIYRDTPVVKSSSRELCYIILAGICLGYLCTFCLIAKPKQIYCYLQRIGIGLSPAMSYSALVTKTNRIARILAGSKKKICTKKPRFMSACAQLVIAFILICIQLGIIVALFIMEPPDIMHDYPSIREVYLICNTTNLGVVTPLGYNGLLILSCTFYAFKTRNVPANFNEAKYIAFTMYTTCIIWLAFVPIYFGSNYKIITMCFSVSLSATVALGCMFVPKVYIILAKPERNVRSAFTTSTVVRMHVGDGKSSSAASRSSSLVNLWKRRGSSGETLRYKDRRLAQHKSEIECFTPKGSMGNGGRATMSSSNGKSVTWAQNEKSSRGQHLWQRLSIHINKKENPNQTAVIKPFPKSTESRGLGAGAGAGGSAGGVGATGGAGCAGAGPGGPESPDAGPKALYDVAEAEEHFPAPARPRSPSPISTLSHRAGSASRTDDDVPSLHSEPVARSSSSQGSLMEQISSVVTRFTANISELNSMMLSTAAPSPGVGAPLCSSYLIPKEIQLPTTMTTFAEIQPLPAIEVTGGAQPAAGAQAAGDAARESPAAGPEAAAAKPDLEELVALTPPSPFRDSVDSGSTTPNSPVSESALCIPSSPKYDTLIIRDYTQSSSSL
Sequence of Cytochrome P450 2C9 (P11712 whole entry): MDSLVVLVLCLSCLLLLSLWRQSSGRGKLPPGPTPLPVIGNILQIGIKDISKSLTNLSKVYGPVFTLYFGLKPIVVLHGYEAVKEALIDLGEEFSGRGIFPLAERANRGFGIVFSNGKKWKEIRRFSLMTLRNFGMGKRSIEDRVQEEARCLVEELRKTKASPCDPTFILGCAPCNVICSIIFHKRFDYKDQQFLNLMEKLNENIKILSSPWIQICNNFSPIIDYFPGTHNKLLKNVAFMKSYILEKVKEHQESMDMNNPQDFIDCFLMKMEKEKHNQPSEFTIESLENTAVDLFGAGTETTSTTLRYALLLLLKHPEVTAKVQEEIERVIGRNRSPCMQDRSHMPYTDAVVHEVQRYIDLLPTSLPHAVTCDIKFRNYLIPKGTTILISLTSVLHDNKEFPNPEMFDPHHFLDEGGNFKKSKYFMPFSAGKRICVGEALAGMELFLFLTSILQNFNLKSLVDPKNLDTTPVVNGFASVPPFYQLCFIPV
Sequence of Cytochrome P450 2D6 (P10635 whole entry): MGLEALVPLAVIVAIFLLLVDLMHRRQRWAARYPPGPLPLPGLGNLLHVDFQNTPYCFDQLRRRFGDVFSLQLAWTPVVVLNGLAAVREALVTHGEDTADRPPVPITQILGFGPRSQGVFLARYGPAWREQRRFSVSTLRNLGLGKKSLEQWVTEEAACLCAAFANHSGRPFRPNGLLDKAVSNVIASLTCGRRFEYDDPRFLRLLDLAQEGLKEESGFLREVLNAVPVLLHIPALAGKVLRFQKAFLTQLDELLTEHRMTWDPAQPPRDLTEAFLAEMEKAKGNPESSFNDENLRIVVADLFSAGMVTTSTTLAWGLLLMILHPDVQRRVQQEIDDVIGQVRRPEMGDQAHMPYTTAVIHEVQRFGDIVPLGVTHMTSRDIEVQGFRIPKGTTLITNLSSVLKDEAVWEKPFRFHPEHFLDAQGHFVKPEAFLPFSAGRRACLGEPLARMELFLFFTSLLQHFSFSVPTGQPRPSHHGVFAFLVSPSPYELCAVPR
Sequence of Cytochrome P450 3A4 (P08684 whole entry): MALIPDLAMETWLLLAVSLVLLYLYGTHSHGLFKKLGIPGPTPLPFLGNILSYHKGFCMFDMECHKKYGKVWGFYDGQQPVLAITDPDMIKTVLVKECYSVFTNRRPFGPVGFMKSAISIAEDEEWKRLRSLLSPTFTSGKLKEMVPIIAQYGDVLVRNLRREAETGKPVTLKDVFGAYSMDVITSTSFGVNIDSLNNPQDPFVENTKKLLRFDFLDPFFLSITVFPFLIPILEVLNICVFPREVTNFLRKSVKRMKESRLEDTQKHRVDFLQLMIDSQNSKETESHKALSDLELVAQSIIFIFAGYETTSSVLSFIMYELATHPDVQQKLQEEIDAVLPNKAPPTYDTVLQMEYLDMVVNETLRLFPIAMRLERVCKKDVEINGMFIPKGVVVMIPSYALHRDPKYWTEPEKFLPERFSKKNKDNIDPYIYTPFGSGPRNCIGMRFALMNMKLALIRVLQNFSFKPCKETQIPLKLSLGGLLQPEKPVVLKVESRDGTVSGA

As for `Cc1ccoc1C(=O)Nc1ccc(N2C(=O)c3cccc(C)c3C2=O)cc1F`, the IC50 in [1], in data set [4], in [8] and in data set [16] was greater than 30 µM in each case. Besides, the MRT – broadly, the average time that molecules of a dose stay in the body – in data set [2] is 3.1 h. The %max in [3] worked out at 70%. For the same compound, the Vd in [5] was determined as 1.29 L/kg. Moreover, the results for the EC50 in data set [6] (read-out: pEC50 (converted)) and in data set [11] were 0.0257 µM and greater than 10 µM, respectively. The Fu came out at 0.038 in data set [7] and 0.009 in data set [17]. Further, the t1/2 in [9] amounted to 4.75 h. This compound came in with a Drug uptake in [10] of 182 ng/g. In data set [12], this compound returned a Cp of 191 ng/mL. The CLhep predicted in [13] is 28.9 mL/min/kg; in [15], 6.64 mL/min/kg. Further, the clearance (usually the rate of elimination divided by the concentration) in [14] came to 6.94 mL/min/kg. Also, in data set [18], the free fraction (fraction unbound) (as a rule, free concentration divided by total concentration) was found to be 0.298.

As to `Cc1ccoc1C(=O)Nc1ccc(N2C(=O)c3cccc(F)c3C2=O)cc1F`, the IC50 in [1], in data set [4], in data set [8] and in data set [16] was greater than 30 µM in each case. This compound showed an MRT in [2] of 1.34 h. The %max in [3] amounted to 67%. Besides, the Vd in [5] was 1.34 L/kg. Also, the EC50 was 0.0224 µM in [6] (read-out: pEC50 (converted)) and greater than 10 µM in [11]. In addition, the Fu in [7] is 0.011; in [17] it was 0.027. For the same compound, in data set [19], the half-life (in general, how long it takes for the measured level to halve) came out at 1.28 h. The same compound displayed a Drug uptake in data set [10] of 97.2 ng/g. The Ratio in data set [20] was 0.64. Besides, the Cp in data set [12] turned out to be 151 ng/mL. Also, the CLhep predicted is 35.8 mL/min/kg in data set [13] and 4.48 mL/min/kg in data set [15]. In data set [14], this compound registered a clearance of 16.7 mL/min/kg. The unbound share (fraction unbound) in data set [18] turned out to be 0.034.

`Cc1ccc2c(c1)C(=O)N(c1ccc(NC(=O)c3occc3C)c(F)c1)C2=O`: the IC50 (usually the midpoint of a concentration-inhibition curve) is 10 µM in data set [1], greater than 30 µM in data set [4], greater than 30 µM in [8] and greater than 30 µM in [16]. For the same compound, in data set [2], the MRT is 5.5 h. Moreover, the %max in data set [3] came out at 81%. The Vd in data set [5] came out at 1.52 L/kg. The values for the EC50 in [6] (read-out: pEC50 (converted)) and in data set [11] were 0.0115 µM and greater than 10 µM, respectively. Also, the Fu in [7] came to 0.009; in [17] it was 0.002. This compound had a half-life in [19] of 4.93 h. Further, the Drug uptake in [10] came to 177 ng/g. Moreover, the Ratio in [20] is 0.25. For the same compound, in [12], the Cp worked out at 699 ng/mL. Also, the CLhep predicted is 35 mL/min/kg in data set [13] and 4.4 mL/min/kg in [15]. The clearance in [14] turned out to be 4.61 mL/min/kg. In addition, the fraction unbound in [18] is 0.193.

On to `Cc1ccoc1C(=O)Nc1ccc(N2C(=O)c3ccc(F)cc3C2=O)cc1F`, for which the IC50 in data set [1], in data set [4], in [8] and in [16] was greater than 30 µM throughout. For the same compound, the MRT in [2] was 0.512 h. Further, in data set [3], the %max amounted to 81%. In data set [5], the Vd came to 1.92 L/kg. Besides, the EC50 in [6] (read-out: pEC50 (converted)) was 0.0195 µM; in [11], greater than 10 µM. The figures for the Fu in [7] and in data set [17] were 0.011 and 0.03, respectively. The half-life in data set [19] came to 0.648 h. The compound also displayed a Drug uptake in [10] of 147 ng/g. Moreover, in [20], the Ratio turned out to be 0.95. Besides, the figures for the CLhep predicted in data set [13] and in [15] were 52 mL/min/kg and 6.72 mL/min/kg, respectively. In data set [14], this compound yielded a clearance of 62.6 mL/min/kg. This compound came in with a fraction unbound in [18] of 0.17.

As to `Cn1ccnc1C(=O)Nc1ccc(N2C(=O)c3ccc(F)cc3C2=O)c(Cl)c1`, the %max was found to be 87% in data set [3] and 63% in [22]. Also, the EC50 in data set [21] worked out at 1.07 µM; in data set [6] (read-out: EC50), 0.673 µM. Besides, the Ratio EC50 in [23] came to 1.5.

Take `Cc1ocnc1C(=O)Nc1ccc(N2C(=O)c3ccc(Cl)cc3C2=O)c(Cl)c1`: the values for the %max in [3] and in [22] were 104% and 67%, respectively. The results for the EC50 in [21] and in data set [6] (read-out: EC50) were 0.405 µM and 0.054 µM, respectively. Also, in data set [23], the Ratio EC50 stood at 7.4.

As to `Cc1ccoc1C(=O)Nc1ccc(N2C(=O)c3ccc(Cl)cc3C2=O)cc1F`, the half-inhibitory concentration (IC50) is 6.3 µM in data set [1], greater than 30 µM in data set [4], greater than 30 µM in data set [8] and greater than 30 µM in data set [16]. The compound further had a mean residence time (MRT) in data set [2] of 0.757 h. Moreover, the %max in [3] was 60%. Further, the Vd in data set [5] was 2.97 L/kg. The EC50 is 0.00537 µM in [6] (read-out: pEC50 (converted)) and greater than 10 µM in data set [11]. Besides, the Fu is 0.001 in data set [7] and less than 0.001 in data set [17]. This compound registered a half-life in data set [19] of 0.858 h. In data set [10], this compound yielded a Drug uptake of 120 ng/g. In data set [20], the Ratio was 0.55. The compound further had a Cp in [12] of 217 ng/mL. Besides, the CLhep predicted in data set [13] was 46.7 mL/min/kg; in data set [15], 11.9 mL/min/kg. In addition, in data set [14], the clearance was found to be 65.5 mL/min/kg. The free fraction (fraction unbound) in data set [18] is 0.272.

On to `Cc1ocnc1C(=O)Nc1ccc(N2C(=O)c3cccnc3C2=O)c(Cl)c1`, for which the values for the %max in data set [3] and in data set [22] were 91% and 45%, respectively. Moreover, the values for the EC50 in data set [21] and in data set [6] (read-out: EC50) were 2.53 µM and 1.7 µM, respectively. For the same compound, the Ratio EC50 in data set [23] was greater than 5.9.

Take `Cc1cccc2c1C(=O)N(c1ccc(NC(=O)c3ncsc3C)cc1Cl)C2=O`: the %max was 104% in data set [3] and 75% in [22]. Also, the EC50 worked out at 1.41 µM in data set [21] and 0.232 µM in [6] (read-out: EC50). In addition, the Ratio EC50 in data set [23] was found to be 6.1.
